Bioassay records: PubChem BioAssay, The Scripps Research Institute Molecular Screening Center
Most compounds without a hit are left out; they make up all but 1.8% or so of the library.
NPY Y1 blocker: NPY-Y1 (human) receptor antagonism. 1% of 200,000 active. HEK293-CNG Y1 cells, membrane potential fluorescence; NPY at EC95, then isoproterenol. inhibition, % at 3.6 µM. AID 1040;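 active = inhibition above the campaign mean inhibition of all tested compounds plus 3 SD, cut at about 20% in these data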;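 also: 0% = DMSO wells given NPY plus isoproterenol and 100% = isoproterenol alone without NPY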
Target sequence (P25929 whole entry, looked up): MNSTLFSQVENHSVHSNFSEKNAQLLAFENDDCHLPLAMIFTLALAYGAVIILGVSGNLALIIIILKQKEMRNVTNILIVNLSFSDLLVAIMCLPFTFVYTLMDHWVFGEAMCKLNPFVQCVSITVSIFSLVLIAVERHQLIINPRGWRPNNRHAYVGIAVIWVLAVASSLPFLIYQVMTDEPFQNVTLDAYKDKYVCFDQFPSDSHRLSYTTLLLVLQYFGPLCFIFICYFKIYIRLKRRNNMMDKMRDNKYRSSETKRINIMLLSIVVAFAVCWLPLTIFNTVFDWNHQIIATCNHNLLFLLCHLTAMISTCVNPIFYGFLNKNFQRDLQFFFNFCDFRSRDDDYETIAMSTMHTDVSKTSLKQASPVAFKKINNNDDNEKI
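Material: HEK293 Y1/CNG channel cell line; also added: NPY (25 nM), isoproterenol (1 µM), Ro 20-1724 (25 µM); doses: one concentration, 3.6 µM, in 0.4% DMSO; schedule: compound incubation 1 h at room temperature, readout 45 min post-stimulation; technique: membrane potential fluorescence; measure: fluorescence ratio normalized to % inhibition between controls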
NPY1 pot ag: human NPY-Y1 potentiation or agonism, primary screen; P25929; NPY-Y1 expressing cells, potentiator/agonist activation; activation, % at 3.6 µM; 0.37% of 220,000 active; AID 1304; in the data active = activation above about 33%, passing the limit was not always enough;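 also: cells stimulated with NPY at EC10 then isoproterenol at EC100; 0% = low agonist plus stimulus and 100% = saturating agonist plus stimulus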
NPY-Y2 PAM-ag: potentiates or activates human NPY-Y2 receptor; P49146; cells expressing NPY-Y2, potentiator/agonist read-out; activation, % at 3.6 µM; 0.45% of 220,000 active; AID 1359; in the data active = activation above about 27%;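 also: cells stimulated with NPY near EC25 plus isoproterenol at EC100; 0% = vehicle plus submaximal agonist and 100% = vehicle plus saturating agonist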
NPY-Y2 antag: NPY-Y2 (human) receptor antagonism | NPY-Y2 expressing cells, antagonist mode | inhibition, % at 2.7 µM | 0.99% of 140,000 active; in the data active = inhibition above about 17%;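 also: 0% = vehicle with agonist challenge and 100% = reference antagonist with challenge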
NPY-Y2 confirm: confirmation of human NPY-Y2 receptor potentiators or agonists; cell-based NPY-Y2 potentiator/agonist assay; 20% of 450 active; shares compounds with NPY-Y2 PAM-ag; AID 1539; activation, % at 3.6 µM; in the data active = activation above about 33%
NPY-Y1 counter: NPY-Y1 potentiation or agonism as NPY-Y2 counter-screen; AID 1651; activation, % at 3.6 µM; Y1 HEK293-CNG cells, membrane potential fluorescence; shares compounds with NPY-Y2 PAM-ag; 20% of 450 active; in the data active = activation above about 45%;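 also: cells stimulated with submaximal NPY then isoproterenol with phosphodiesterase inhibitor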
NPY-Y1 ag 2: counter-screen for NPY-Y2 potentiators: agonists of human NPY-Y1; HEK293 Y1-CNGC, membrane potential fluorescence, agonism; AID 1702; shares compounds with NPY-Y2 PAM-ag; activation, % at 3.6 µM; 37% of 450 active;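 active = activation above the mean of DMSO-only control wells plus 3 SD, cut at about 18% in these data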;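 also: cells stimulated with 1 µM isoproterenol plus the PDE inhibitor Ro 20-1724; 0% = isoproterenol with DMSO and no NPY and 100% = 40 nM NPY; Y1 agonists lower the membrane potential dye signal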
CNGC inh: counter-screen for NPY-Y2 potentiators: inhibitors of CNG channel activity. shares compounds with NPY-Y2 PAM-ag. inhibition, % at 3.6 µM. HEK293-CNG parental, isoproterenol cAMP, membrane potential fluorescence. 32% of 450 active. AID 1703;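 active = inhibition above the control-well mean plus 3 SD of those wells, cut at about 22% in these data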;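 also: 0% = DMSO with isoproterenol and 100% = DMSO without isoproterenol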
Y2 agonist ctr: activates human NPY-Y2 receptor in potentiator counter-screen. shares compounds with NPY-Y2 PAM-ag. HEK293 Y2/CNGC cells, membrane potential fluorescence, agonist mode. activation, % at 3.6 µM. 56% of 450 active;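 active = activation above the mean of solvent-only control wells plus 3 SD, cut at about 10% in these data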;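 also: cells stimulated by isoproterenol with no NPY added so direct agonism is tested; 0% = DMSO with isoproterenol alone and 100% = NPY at EC100 plus isoproterenol; agonism lowers probe fluorescence through less cAMP and CNG channel opening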
Starred values were filed as active, the others as inactive; / = not tested or not shown.

SMILES	NPY Y1 blocker	NPY1 pot ag	NPY-Y2 PAM-ag	NPY-Y2 antag	NPY-Y2 confirm	NPY-Y1 counter	NPY-Y1 ag 2	CNGC inh	Y2 agonist ctr
CCCN1Cc2cccc(C(=O)N3CCN(c4ccccc4)CC3)c2C1=O	2	4	38*	3	-5	5	-15	-4	9
Fc1ccc(Nc2ccnc(Nc3ccc(F)cc3)n2)cc1	-5	26	32*	-3	21	28	15	24*	26*
Oc1ccccc1Nc1nc(NCc2ccccc2)c2ccccc2n1	4	0	36*	/	47*	56*	45*	48*	45*
COC(=O)c1ccc(NC(=O)CN(c2ccc(C)cc2)S(=O)(=O)c2c(C)nn(C)c2C)cc1	-9	41	40*	-6	24	36	48*	35*	36*
O=C(Nc1ccc(Cl)cc1)N1CCCN(c2ccc(C(F)(F)F)cc2[N+](=O)[O-])CC1	/	41	48*	/	47*	76*	78*	60*	58*
Cc1ccccc1C1CC(c2ccccc2)Nc2ncnn21 (stereo unspecified)	6	-12	-6	4	/	/	/	/	/
N#C/C(=C(/O)c1cccc(F)c1)c1nc2ccccc2s1	/	11	103*	/	-2	-14	-15	-9	4
COCCCNC(=O)c1c[nH]c2ccc(S(=O)(=O)N3CCc4ccccc43)cc2c1=O	0	12	33*	/	14	8	-3	1	13*
CCNc1nc(NCC)nc(SCCOC(=O)c2ccccc2)n1	8	-23	-2	2	/	/	/	/	/
Nc1ccc(O)c2c(=O)cc(-c3ccccc3Cl)oc12	-3	-27	11	1	/	/	/	/	/
c1ccc2c(Nc3ccc4c(c3)OCCO4)c3c(nc2c1)CCC3	7	9	3	/	/	/	/	/	/
CC1(C)C=C(c2ccc(O)cc2)CC(C)(C)N1	-2	23	36*	0	0	-1	-11	2	6
CCOC(=O)C1=C(Cn2cnc3ccccc32)NC(=O)NC1c1cc(C)ccc1C (stereo unspecified)	1	11	33*	8	20	23	20*	23*	23*
O=C(O)c1nccnc1C(=O)Nc1ccc(Oc2c(Cl)cccc2Cl)nc1	/	12	73*	/	-3	-2	-12	-8	0
O=C(c1ccc(N2CCOCC2)cc1[N+](=O)[O-])N1CCOCC1	0	-7	8	/	/	/	/	/	/
N=c1c(C(=O)NCc2ccc(F)cc2)cc2c(=O)n3ccccc3nc2n1Cc1ccco1	3	8	6	16	/	/	/	/	/
CC(C)CN(C(=O)C(c1ccccc1)c1ccccc1)c1c(N)n(CC(C)C)c(=O)[nH]c1=O	4	-11	-20	/	/	/	/	/	/
Cn1ncc2c(N3CCN(c4ccc(Cl)c(Cl)c4)CC3)ncnc21	-1	1	-8	/	/	/	/	/	/
CCCOc1ccc(CCC(=O)N/N=C/c2ccco2)cc1	/	8	100*	/	2	3	-5	1	6
O=c1[nH]c(/C=C\c2cccnc2)c([N+](=O)[O-])c(=O)[nH]1	-12	26	37*	/	25	37	39*	27*	31*
O=[N+]([O-])c1cc([N+](=O)[O-])c2c(=Nc3ccccc3)n(-c3ccccc3)n(O)c2c1	-1	28	46*	/	47*	52*	47*	34*	65*
O=c1[nH][nH]c2ccccc2c1=O	/	1	87*	/	2	6	-12	0	-3
COc1cc(-c2[nH]ncc2CN2CCN(c3cccc(C)n3)CC2)cc(OC)c1OC	/	-9	-13	/	/	/	/	/	/
CCOc1ccc(NC(=O)CCCc2cc(-c3ccc(OCC)cc3)on2)cc1	0	7	-27	0	/	/	/	/	/
COc1cc(NC(=O)c2cc3ccccc3cc2O)c(OC)cc1Cl	/	31	58*	/	21	-8	-13	4	12*
SMILES	NPY Y1 blocker	NPY1 pot ag	NPY-Y2 PAM-ag	NPY-Y2 antag	NPY-Y2 confirm	NPY-Y1 counter	NPY-Y1 ag 2	CNGC inh	Y2 agonist ctr
CCC(C)NC(=O)CCC(=O)Nc1ccc2nc(N3CC(C)CC(C)C3)cc(C)c2c1 (stereo unspecified)	9	6	4	/	/	/	/	/	/
COCCN=c1scc(-c2cc(OC)ccc2OC)n1/N=C/c1c[nH]c2ccccc12	-13	43	33*	-3	33*	49*	46*	37*	36*
NNC(=O)Cn1c(-c2ccccc2)cc(=O)n2ncnc12	/	6	0	/	/	/	/	/	/
Oc1c(C2=NCCNC(C(F)(F)F)=C2)ccc2ccccc12	-12	35	31*	/	36*	50*	38*	32*	42*
COc1ccc(C)cc1NC(=O)c1ccccc1NS(=O)(=O)c1ccc(Cl)s1	7	-2	58*	/	-6	-46	-30	-23	-11
COc1ccc(-c2csc(N3CCN(c4cc(C)nc5ccccc45)CC3)n2)cc1OC	8	-1	32*	/	40*	39	16	33*	29*
O=C(Nc1ccccc1)n1cc(-c2ccccn2)c(N2CCOCC2)n1	7	6	9	/	/	/	/	/	/
O=C(N/N=C\c1ccc(Cl)cc1)C1=NOC2COC3(CCN(c4ccc([N+](=O)[O-])cc4)CC3)OCC12 (stereo unspecified)	/	13	45*	/	10	-13	16	8	27*
N#Cc1ccsc1NC(=O)c1ccc(Cl)c([N+](=O)[O-])c1	/	-8	51*	/	-8	-44	-33	-15	10
O=c1[nH]cc(COCC(F)CCl)c(=O)[nH]1 (stereo unspecified)	/	-6	93*	/	-3	2	3	10	7
COCCCNCCCOc1ccc(C)cc1Br	12	-28	-2	2	/	/	/	/	/
CC/C(=N\Nc1ccc([N+](=O)[O-])cc1)c1ccccc1	-5	21	4	/	/	/	/	/	/
CCCc1nnc(SCC(=O)O)n1CC	/	-20	2	/	/	/	/	/	/
CC(C)[C@H](NC(N)=O)C(=O)Nc1ccc(F)c(Cl)c1	4	9	-4	/	/	/	/	/	/
Clc1cccc(C2CCN(Cc3nc(CC4CC4)no3)C2)c1 (stereo unspecified)	9	-3	7	/	/	/	/	/	/
c1ccc(CC2CCN(C(c3cccs3)c3nnnn3C3CCCC3)CC2)cc1 (stereo unspecified)	-4	4	1	5	/	/	/	/	/
COC(=O)c1sc(-c2ccc(Cl)cc2)cc1NC(=O)c1ccccc1C(=O)O	/	12	2	/	/	/	/	/	/
